# Data from PubChem BioAssay.
# Active and inactive are the calls of the source.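 Rule for the calls, unless noted: active = NADPH fluorescence slope more negative than the mean of all samples by about 3 SD, 99.7% confidence; inactive = the rest.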
# Assays:
# [1] = inhibitors of TNFa-induced NFkB p65 translocation, primary screen, imaging, HUVEC, MLSMR starter and 10KST1 sets (AID 438;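 active = inhibition above 20% together with a positive visual image hit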;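 note: compound added about 3h40 before a 20 min TNFalpha stimulation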;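 for inhibition: signal is the nuclear over cytoplasmic p65 intensity ratio per well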); conditions: HUVEC TNFa-induced p65 nuclear translocation; cell count: measured here: nuclei count (cytotoxicity indicator), at 2.08 µM; inhibition: at 2 µM, stronger effect = higher value, 0% TNFa-plus-vehicle, 100% no-TNFa wells
# [2] = inhibitors of mutant huntingtin aggregation, primary screen, imaging, exon1htt(103Q)mCFP cells, high-content imaging (AID 483;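 active = visual image review flags a hit and inhibition of aggregation exceeds 20%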;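 note: compound exposure lasted 3 days before fixation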;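 for nuclei count: percent of the per-plate median nuclei count of sample wells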); conditions: exon1htt(103Q)mCFP cell line, aggregate imaging, at 2 µM; inhibition of aggregation: stronger effect = higher value; nuclei count: measured here: cell count, toxicity
# [3] = inhibitors of E-selectin induction by TNFa, primary screen, imaging, HUVEC, immunofluorescence, MLSMR starter and 10KST1 sets (AID 487;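 active = visually confirmed hit in the image check and inhibition above 20%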;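 for inhibition: signal is fraction of cell area covered by stained E-selectin grains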;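 for nuclei count: 100% = median nuclei count of all wells on the same plate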); conditions: HUVEC TNFalpha-induced E-selectin immunofluorescence imaging, at 2 µM; inhibition: stronger effect = higher value; nuclei count: measured here: cell number, toxicity
# [4] = target: Voltage-gated potassium channel subunit beta-2 (Rattus norvegicus) (UniProt P62483); assay: KvBeta enzyme negative modulators, primary screen, biochemical, NADPH fluorescence (AID 622;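 active = fluorescence slope higher than the sample average by over 3 SD, cut at about -0.22 in these data, passing the limit was not always enough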;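 note: slope of raw intensity against log time taken from 70 to 1610 s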); conditions: recombinant KvBeta, 4-cyanobenzaldehyde reduction, at 10 µM, stronger effect = higher value
# Sequence of Voltage-gated potassium channel subunit beta-2 (Rattus norvegicus) (P62483 whole entry, looked up): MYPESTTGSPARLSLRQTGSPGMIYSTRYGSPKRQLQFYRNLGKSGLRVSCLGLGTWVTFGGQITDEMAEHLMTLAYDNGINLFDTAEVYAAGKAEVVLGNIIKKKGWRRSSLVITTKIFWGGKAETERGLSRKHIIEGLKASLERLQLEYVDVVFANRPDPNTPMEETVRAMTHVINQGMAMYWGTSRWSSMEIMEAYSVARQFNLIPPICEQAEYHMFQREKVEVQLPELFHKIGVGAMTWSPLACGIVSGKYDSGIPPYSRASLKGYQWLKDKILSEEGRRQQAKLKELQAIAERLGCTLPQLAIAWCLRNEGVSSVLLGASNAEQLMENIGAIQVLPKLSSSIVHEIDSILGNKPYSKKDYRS
# [5] = target: Voltage-gated potassium channel subunit beta-2 (Rattus norvegicus) (UniProt P62483); assay: KvBeta positive modulators, primary screen, biochemical, NADPH fluorescence (AID 623); conditions: Recombinant KvBeta, NADPH fluorescence decrease slope, 10 min; at 10 µM; stronger effect = lower value;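 note: fluorescence intensity change per second fitted from 20 to 320 s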
# [6] = target: Muscarinic acetylcholine receptor M4 (Homo sapiens) (UniProt P08173); assay: compounds altering M4/GIRK thallium flux, either direction, primary screen, M4 allosteric agonist project, cell-based, HEK293 M4/GIRK, BTC-AM (AID 625;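 active = fluorescence slope after compound addition differing from the mean of all tested samples at 99.7% confidence, mostly higher but some lower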;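 note: thallium influx through GIRK channels coupled to M4 in HEK293 cells with BTC-AM dye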); conditions: at 10 µM, actives lie on both sides
# Sequence of Muscarinic acetylcholine receptor M4 (Homo sapiens) (P08173 whole entry, looked up): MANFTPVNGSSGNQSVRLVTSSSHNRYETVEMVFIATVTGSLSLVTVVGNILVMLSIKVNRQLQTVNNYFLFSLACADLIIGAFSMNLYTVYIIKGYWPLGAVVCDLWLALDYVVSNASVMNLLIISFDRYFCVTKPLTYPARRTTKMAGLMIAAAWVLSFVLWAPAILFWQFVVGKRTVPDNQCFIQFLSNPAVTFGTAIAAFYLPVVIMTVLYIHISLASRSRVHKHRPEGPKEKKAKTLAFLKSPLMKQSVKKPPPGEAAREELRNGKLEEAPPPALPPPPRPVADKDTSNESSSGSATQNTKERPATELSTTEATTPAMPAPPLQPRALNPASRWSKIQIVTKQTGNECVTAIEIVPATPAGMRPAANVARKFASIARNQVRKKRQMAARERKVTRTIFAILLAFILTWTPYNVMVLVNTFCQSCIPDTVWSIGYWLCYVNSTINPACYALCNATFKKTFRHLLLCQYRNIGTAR
# Procedure, shortened: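 assay system = HEK293 cells with M4 receptor and GIRK channels | medium = pH 7.3 thallium assay buffer | doses = 10 µM final, single point | timing = cells overnight at 37 °C, BTC-AM loading 1 h, reads 2 min total | signal = BTC-AM fluorescence, 1 Hz kinetic reads | read-out = post-addition slope, 15–24 s, of baseline-normalized fluorescence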
# [7] = inhibitors of Sendai virus-induced IRF3 signaling, primary screen, TLR/RLR signaling modifier project, cell-based, Sendai virus stimulus, luciferase, 10K MLSCN set (AID 602276;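 active = inhibition at or above 50% at 10 µM; inactive = inhibition below 50%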;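 note: firefly luciferase from ISG56 promoter only with Renilla not read in this screen; 0% = Sendai virus plus DMSO and 100% = medium plus DMSO without virus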); conditions: HEK293 RL24 IRF3 luciferase reporter, at 10 µM, stronger effect = higher value
# [8] = inhibitors of poly I:C-induced TLR3 signaling, primary screen, cell-based, poly I:C stimulus, luciferase, 10K MLSCN set (AID 602277;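 active = inhibition of the reporter signal at or above 50%; inactive = inhibition below 50%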); conditions: HEK293-TLR3 RL24 IRF3 luciferase reporter, at 10 µM, stronger effect = higher value
# [9] = target: Alpha-2C adrenergic receptor (Homo sapiens) (UniProt P18825); assay: modulators of alpha2C/GIRK thallium flux, primary screen, cell-based, HEK293 alpha2C/GIRK1/2 (AID 624;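 active = fluorescence slope after compound addition differing from the mean of all screened samples at 99.7% confidence, in either direction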;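 note: slope of fluorescence ratio to pre-addition baseline per second over 15 to 24 s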); conditions: thallium flux BTC fluorescence, at 10 µM, actives lie on both sides
# Sequence of Alpha-2C adrenergic receptor (Homo sapiens) (P18825 whole entry, looked up): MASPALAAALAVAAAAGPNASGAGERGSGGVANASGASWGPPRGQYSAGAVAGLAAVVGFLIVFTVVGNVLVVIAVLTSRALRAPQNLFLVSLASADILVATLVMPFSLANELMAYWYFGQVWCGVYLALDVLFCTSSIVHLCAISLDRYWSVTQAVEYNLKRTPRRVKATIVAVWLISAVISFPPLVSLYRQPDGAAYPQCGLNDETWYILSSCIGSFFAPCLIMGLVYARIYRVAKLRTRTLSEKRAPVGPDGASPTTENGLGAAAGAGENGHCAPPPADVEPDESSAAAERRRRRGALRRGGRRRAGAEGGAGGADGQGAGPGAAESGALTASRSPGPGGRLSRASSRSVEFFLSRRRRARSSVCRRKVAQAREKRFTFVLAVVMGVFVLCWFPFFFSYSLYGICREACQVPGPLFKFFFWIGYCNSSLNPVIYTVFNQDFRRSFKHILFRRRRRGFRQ
smiles,measurement,setting,value
CCNC(=O)CC1C(=O)N(c2ccccc2)C(=O)N1Cc1ccc(OC)cc1 (configuration not stated),cell count,[1],442
same,inhibition,[1],5.9% (inactive)
same,inhibition of aggregation,[2],-1.6% (inactive)
same,nuclei count,[2],69.1%
same,inhibition,[3],-289% (inactive)
same,nuclei count,[3],92.6%
same,fluorescence slope,[4],-0.567 (inactive)
same,NADPH fluorescence slope,[5],2e-05 (inactive)
same,fluorescence slope,[6],0.00553 (inactive)
same,inhibition,[7],14.5% (inactive)
same,inhibition,[8],21.8% (inactive)
Cc1cccc(N2CCN(S(=O)(=O)c3ccc4c(c3)CCC(=O)N4)CC2C)c1 (configuration not stated),cell count,[1],322
same,inhibition,[1],4.7% (inactive)
same,inhibition of aggregation,[2],8.5% (inactive)
same,nuclei count,[2],123%
same,inhibition,[3],-29.6% (inactive)
same,nuclei count,[3],126%
same,fluorescence slope,[4],-0.453 (inactive)
same,NADPH fluorescence slope,[5],-0.00034 (inactive)
same,fluorescence slope,[6],0.00513 (inactive)
same,inhibition,[7],10.8% (inactive)
same,inhibition,[8],19.1% (inactive)
O=C(COC(=O)Cc1cccc(C(F)(F)F)c1)NCC1CCCO1 (configuration not stated),cell count,[1],704
same,inhibition,[1],3.3% (inactive)
same,inhibition of aggregation,[2],3% (inactive)
same,nuclei count,[2],106%
same,inhibition,[3],-199% (inactive)
same,nuclei count,[3],134%
same,fluorescence slope,[4],-0.497 (inactive)
same,NADPH fluorescence slope,[5],-0.000214 (inactive)
same,fluorescence slope,[6],0.00505 (inactive)
same,inhibition,[7],-6.76% (inactive)
same,inhibition,[8],2.06% (inactive)
O=C(c1cccn2c(=O)c3cc(Cl)ccc3nc12)N1CCOCC1,cell count,[1],488
same,inhibition,[1],-23.1% (inactive)
same,inhibition of aggregation,[2],10% (inactive)
same,nuclei count,[2],106%
same,inhibition,[3],-117% (inactive)
same,nuclei count,[3],140%
same,fluorescence slope,[4],-0.027 (inactive)
same,NADPH fluorescence slope,[5],8.6e-06 (inactive)
same,fluorescence slope,[6],0.00457 (inactive)
same,inhibition,[7],7.46% (inactive)
same,inhibition,[8],19.6% (inactive)
O=C(c1ccccc1)c1ccc(N2CCOCC2)c(NC(=O)c2ccco2)c1,cell count,[1],318
same,inhibition,[1],-13% (inactive)
same,inhibition of aggregation,[2],-8.7% (inactive)
same,nuclei count,[2],114%
same,inhibition,[3],-23.2% (inactive)
same,nuclei count,[3],119%
same,fluorescence slope,[4],-0.421 (inactive)
same,NADPH fluorescence slope,[5],1e-05 (inactive)
same,fluorescence slope,[6],0.0062 (inactive)
same,inhibition,[7],14.1% (inactive)
same,inhibition,[8],17.3% (inactive)
CCCCC(=NCCO)C1=C(O)C(C(=O)OC)C(C)(C)CC1=O (configuration not stated),cell count,[1],473
same,inhibition,[1],1.8% (inactive)
same,inhibition of aggregation,[2],0.5% (inactive)
same,nuclei count,[2],102%
same,inhibition,[3],-64.1% (inactive)
same,nuclei count,[3],167%
same,fluorescence slope,[4],-0.407 (inactive)
same,NADPH fluorescence slope,[5],5e-05 (inactive)
same,fluorescence slope,[6],0.00804 (inactive)
same,inhibition,[7],16.3% (inactive)
same,inhibition,[8],18.4% (inactive)
Nc1nc(C(=O)N2CCOCC2)nn1S(=O)(=O)c1ccc(Cl)cc1,cell count,[1],177
same,inhibition,[1],23.2% (active)
same,inhibition of aggregation,[2],-3.7% (inactive)
same,nuclei count,[2],103%
same,nuclei count,[3],145%
same,fluorescence slope,[4],-0.59 (inactive)
same,NADPH fluorescence slope,[5],-2.7e-05 (inactive)
same,fluorescence slope,[6],0.00923 (inactive)
same,inhibition,[7],11% (inactive)
same,inhibition,[8],15.9% (inactive)
N=c1c(C(=O)NCc2ccc(F)cc2)cc2c(=O)n3ccccc3nc2n1CCCN1CCOCC1,cell count,[1],537
same,inhibition,[1],4.4% (inactive)
same,inhibition of aggregation,[2],-26.3% (inactive)
same,nuclei count,[2],102%
same,inhibition,[3],-45.8% (inactive)
same,nuclei count,[3],122%
same,fluorescence slope,[4],-0.374 (inactive)
same,NADPH fluorescence slope,[5],-1e-05 (inactive)
same,slope,[9],0.00357 (inactive)
same,inhibition,[8],69.7% (active)
CC(C)(C)c1cc(C(=O)O)nn1-c1ccccc1,cell count,[1],446
same,inhibition,[1],2.5% (inactive)
same,inhibition of aggregation,[2],2.7% (inactive)
same,nuclei count,[2],94.2%
same,nuclei count,[3],130%
same,fluorescence slope,[4],-0.482 (inactive)
same,NADPH fluorescence slope,[5],-3.8e-05 (inactive)
same,fluorescence slope,[6],0.00539 (inactive)
same,inhibition,[7],15.1% (inactive)
same,inhibition,[8],24.6% (inactive)
COc1ccc(OC)c(NC(=O)C2CCN(c3cc(-c4ccccc4)nc4ncnn34)CC2)c1,cell count,[1],449
same,inhibition,[1],2.1% (inactive)
same,inhibition of aggregation,[2],17% (inactive)
same,nuclei count,[2],95%
same,nuclei count,[3],150%
same,fluorescence slope,[4],-0.528 (inactive)
same,NADPH fluorescence slope,[5],1.4e-05 (inactive)
same,fluorescence slope,[6],0.00653 (inactive)
same,inhibition,[7],15% (inactive)
same,inhibition,[8],15.1% (inactive)
Cc1n[nH]c(C)c1S(=O)(=O)Nc1ccc2c(c1)OCCO2,cell count,[1],328
same,inhibition,[1],8.9% (inactive)
same,inhibition of aggregation,[2],29.5% (inactive)
same,nuclei count,[2],91.5%
same,inhibition,[3],10.4% (inactive)
same,nuclei count,[3],84.4%
same,fluorescence slope,[4],-0.469 (inactive)
same,NADPH fluorescence slope,[5],4.4e-05 (inactive)
same,fluorescence slope,[6],0.0057 (inactive)
same,inhibition,[7],26.7% (inactive)
same,inhibition,[8],33.7% (inactive)
COc1ccccc1OCCn1c(=O)sc2ccccc21,cell count,[1],478
same,inhibition,[1],9.8% (inactive)
same,inhibition of aggregation,[2],-14.7% (inactive)
same,nuclei count,[2],90.3%
same,nuclei count,[3],152%
same,fluorescence slope,[4],-0.477 (inactive)
same,NADPH fluorescence slope,[5],1.7e-05 (inactive)
same,fluorescence slope,[6],0.0055 (inactive)
same,inhibition,[7],1.53% (inactive)
same,inhibition,[8],6.17% (inactive)
